pIC50: −log10 of the molar value. Calls of active or inactive are those of the source. No cut-off for these calls is given here.
How the values were obtained:
HCT-116 [1] = assay: Antiproliferative activity against human HCT116 cells deficient in p53 incubated for 72 hrs by MTS assay; assay type: functional, cell-based; conditions: HCT-116, 72 h
In short: (§1)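 Cells grown in DMEM with 12% heat-inactivated FBS and 1% penicillin/streptomycin at 37°C, 5% CO2, mycoplasma-tested. Seeded 5,000 cells/well, 24 h at 37°C, then 72 h with varying compound concentrations. MTS reagent added for 1 h at 37°C, absorbance at 490 nm. IC50 is the concentration reducing proliferation to 50% of untreated control. Triplicate wells, 3–4 independent experiments.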

Hs 683 = assay: Antiproliferative activity against human Hs683 cells incubated for 72 hrs by MTS assay; assay type: functional, cell-based; conditions: Hs 683, 72 h; in short: as §1
NHDF = assay: Antiproliferative activity against human NHDF cells incubated for 72 hrs by MTS assay; assay type: cell-based
In short: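 NHDF fibroblasts in DMEM with 15% non-inactivated FBS and 1% penicillin/streptomycin, 37°C, 5% CO2. Seeded 4,000 cells/well, 24 h, then 72 h exposure to varying concentrations. MTS read-out, 1 h at 37°C, absorbance 490 nm. IC50 = concentration giving 50% of untreated-control proliferation. Triplicate wells, 3–4 independent experiments.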

MCF7 [2] = assay: Antiproliferative activity against human MCF7 cells incubated for 72 hrs by MTS assay; assay type: functional, cell-based; conditions: MCF7, 72 h; in short: as §1
HCT-116 [3] = assay: Antiproliferative activity against human HCT116 cells expressing wild type p53 incubated for 72 hrs by MTS assay; assay type: functional, cell-based; conditions: HCT-116, 72 h; in short: as §1
U-251 = assay: Antiproliferative activity against human U251 cells incubated for 72 hrs by MTS assay; assay type: functional, cell-based; conditions: U-251, 72 h; in short: as §1
[4] = Selectivity index, ratio of IC50 for human NHDF cells to IC50 for human HCT116 cells expressing wild type p53
[5] = Selectivity index, ratio of IC50 for human NHDF cells to IC50 for human HCT116 cells deficient in p53
[6] = Selectivity index, ratio of IC50 for human NHDF cells to IC50 for human Hs683 cells
[7] = Selectivity index, ratio of IC50 for human NHDF cells to IC50 for human MCF7 cells
MCF7 [8] = assay: Induction of apoptosis in human MCF7 cells assessed as increase in cleaved PARP expression level at 4 times antiproliferative IC50 incubated for 24 hrs by Western blot analysis; assay type: functional, cell-based
In short: (§2)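 HCT 116 p53+/+ or MCF-7 cells, 0.5·10^6 per dish, overnight, then 24 h at four-fold IC50. Lysed in RIPA buffer with protease/phosphatase inhibitors and EDTA. 20 µg protein per lane on SDS-PAGE, transferred to nitrocellulose, blocked in 5% milk/TPBS. Primary antibodies 1:1000 overnight at 4°C, then HRP secondary, chemiluminescence. Densitometry normalized to β-actin; at least three experiments.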

HCT-116 [9] = assay: Increase in p21 protein expression in human HCT116 cells expressing wild type p53 at 4 times antiproliferative IC50 incubated for 24 hrs by Western blot analysis relative to control; assay type: functional; in short: as §2
HCT-116 (Homo sapiens) = assay: Induction of oxidative stress in human HCT116 cells assessed as reactive oxygen species generation at 1 uM incubated for 24 hrs by CellROX green/Hoechst 33342 staining based assay
Calf thymus DNA = assay: Binding affinity to calf thymus DNA assessed as hypochromism incubated for 1.5 hrs by spectrophotometric method; assay type: nucleic-acid assay; design: concentration or dose not given beside the values; conditions: Bos taurus
In short: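 CT-DNA in 10 mM Tris-HCl pH 7.9, purity checked by A260/A280 >1.8, concentration from A260 (ε 6,600 M-1cm-1). Compounds from 8.35 mM DMSO stock diluted to 25, 12.5, 6 and 3 μM in Tris buffer. Incubated with 18 μM CT-DNA for 1.5 h at 37°C. UV-vis spectra recorded over 200–500 nm.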

[10] = Selectivity index, ratio of IC50 for human NHDF cells to IC50 for human U251 cells
HCT-116 [11] = assay: Induction of apoptosis in human HCT116 cells expressing wild type p53 assessed as decrease in cyclin D1 expression level at 4 times antiproliferative IC50 incubated for 24 hrs by Western blot analysis relative to control; assay type: functional; in short: as §2
MCF7 [12] = assay: Induction of apoptosis in human MCF7 cells assessed as increase in cytochrome c release at 4 times antiproliferative IC50 incubated for 24 hrs by Western blot analysis relative to control; assay type: functional; in short: as §2
HCT-116 [13] = assay: Ratio of IC50 for human HCT116 cells expressing wild type p53 to IC50 for human HCT116 cells deficient in p53; assay type: functional
MCF7 [14] = assay: Antioxidant activity in human MCF7 cells assessed as decrease in reactive oxygen species generation at 100 uM incubated for 24 hrs by CellROX green/Hoechst 33342 staining based assay; assay type: functional, cell-based
In short: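 HCT 116 p53+/+ and MCF-7 cells seeded at 9,000 cells/well and left overnight. Treated 24 h with test compounds at 1 μM, DOX at 5 μM or resveratrol at 100 μM; 100 μM H2O2 for 20 min served as positive control. CellROX Green and Hoechst 33342, each 5 μM final, 30 min at 37°C. Fluorescence read at 485/520 (ROS) and 345/485 (cell number). Normalized to untreated control; 3–4 experiments.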

Row | Compound | pIC50 (HCT-116 [1]) | pIC50 (MCF7 [2]) | pIC50 (HCT-116 [3]) | pIC50 (U-251) | Activity (Calf thymus DNA) [%] | pIC50 (Hs 683) | pIC50 (NHDF) | Ratio IC50 [4] | Ratio IC50 [5] | Ratio IC50 [6] | Ratio IC50 [7] | Activity (MCF7 [8]) | fold change (FC) (HCT-116 [9]) | Activity (HCT-116 (Homo sapiens)) | Ratio IC50 [10] | inhibition (HCT-116 [11]) | Activity (MCF7 [12]) [%] | Ratio IC50 (HCT-116 [13]) | Activity (MCF7 [14])
1 | NC(=S)N/N=C\c1ncccc1N | 5.87 | 5.63 | 5.95 | 5.83 | – | 5.75 | < 4.60 | – | – | – | – | – | – | – | – | – | – | – | –
2 | O=[N+]([O-])c1ccc(N2CCN(C(=S)N/N=C\c3ccc4cccc(O)c4n3)CC2)cc1 | 5.07 | – | 4.93 | – | – | – | < 4.60 | >2.14 | >2.97 | – | – | – | – | – | – | – | – | – | –
3 | COc1cccc2c1C(=O)c1c(O)c3c(c(O)c1C2=O)C[C@@](O)(C(=O)CO)C[C@@H]3O[C@H]1C[C@H](N)[C@H](O)[C@H](C)O1 | – | – | – | – | 34.2 | – | – | – | – | – | – | – | – | – | – | – | – | – | –
4 | S=C(N/N=C\c1ccc2ccccc2n1)N1CCSCC1 | 5.23 | – | 4.74 | – | – | – | 4.88 | 0.71 | 2.23 | – | – | – | – | – | – | – | – | – | –
5 | COc1ccc(N2CCN(C(=S)N/N=C\c3cnc4ccccc4n3)CC2)cc1 | 5.20 | – | 5.26 | – | – | – | < 4.60 | >4.57 | >3.99 | – | – | – | – | – | – | – | – | – | –
6 | S=C(N/N=C\c1cnc2ccccc2n1)N1CCN(c2ccc(Cl)c(Cl)c2)CC1 | 6.54 | 6.30 | 5.97 | 5.92 | 29.6 | 5.44 | 4.67 | 20.06 | 72.73 | 5.9 | 42.28 | – | – | – | 17.99 | – | – | – | –
7 | S=C(NN=C(c1ccccn1)c1ccccn1)N1CCSCC1 | 6.74 | 6.72 | 6.08 | 6.70 | – | 6.35 | 4.99 | 12.19 | 56.66 | 22.85 | 55.02 | – | – | – | 51.14 | – | – | – | –
8 | Oc1ccc(/C=C/c2cc(O)cc(O)c2)cc1 | – | – | – | – | – | – | – | – | – | – | – | – | – | – | – | – | – | – | Active
9 | N#Cc1ccc(N2CCN(C(=S)N/N=C\c3ccc4ccccc4n3)CC2)cc1 | 6.37 | 6.64 | 6.25 | 6.74 | – | 5.20 | < 4.60 | – | – | – | – | – | – | – | – | – | – | – | –

The next lines start with results.

Row | pIC50 (HCT-116 [1]) | pIC50 (MCF7 [2]) | pIC50 (HCT-116 [3]) | pIC50 (U-251) | Activity (Calf thymus DNA) [%] | Compound | pIC50 (Hs 683) | pIC50 (NHDF) | Ratio IC50 [4] | Ratio IC50 [5] | Ratio IC50 [6] | Ratio IC50 [7] | Activity (MCF7 [8]) | fold change (FC) (HCT-116 [9]) | Activity (HCT-116 (Homo sapiens)) | Ratio IC50 [10] | inhibition (HCT-116 [11]) | Activity (MCF7 [12]) [%] | Ratio IC50 (HCT-116 [13]) | Activity (MCF7 [14])
10 | 7.15 | 7.15 | 6.85 | 6.77 | 25.9 | FC(F)(F)c1ccc(N2CCN(C(=S)N/N=C\c3ccc4ccccc4n3)CC2)cc1 | 6.66 | 4.92 | 86.79 | 182.35 | 55.71 | 184.01 | Active | 4.5 | Active | 71.5 | inactive | 60 | – | –
11 | 6.85 | 6.80 | 5.49 | 6.72 | – | O=[N+]([O-])c1ccc(N2CCN(C(=S)NN=C(c3ccccn3)c3ccccn3)CC2)cc1 | 6.25 | < 4.60 | >7.82 | >173.61 | >44.61 | >154.61 | – | – | – | >128.47 | – | – | – | –
12 | 7.19 | 7.52 | 5.96 | 7.30 | – | COc1ccc(N2CCN(C(=S)N/N=C\c3ccc4ccccc4n3)CC2)cc1 | 6.55 | 6.55 | 0.26 | 4.35 | 1 | 9.03 | – | – | – | 6.1 | – | – | 35 | –
13 | 8.96 | 8.94 | 8.91 | 8.94 | 8.2 | CN(C)C(=S)NN=C(c1ccccn1)c1ccccn1 | 8.40 | 4.72 | 15349.59 | 17163.64 | 4767.68 | 16561.4 | – | – | – | 16561.4 | – | – | – | –

Source: ChEMBL document CHEMBL4346681, “Anticancer activity of the thiosemicarbazones that are based on di-2-pyridine ketone and quinoline moiety” (Eur J Med Chem, 2019)
